Laboratory results: ChEMBL document CHEMBL4229380, “Arylureas derived from colchicine: Enhancement of colchicine oncogene downregulation activity” (Eur J Med Chem, 2018)
Blank lines part the entries; values can stand above or below the molecule they belong to.

What was measured:
HT-29 [1] = experiment: Antiproliferative activity against human HT-29 cells after 2 days by MTT assay; format: functional, cell-based; conditions: HT-29, 48 h
How it was run: (§1)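 Cells (5×10^3 per well) in DMEM with 10% FBS, glucose, glutamine and antibiotics were exposed to serial dilutions (stocks in DMSO) for 2 days at 37 °C, 5% CO2. MTT was added for 3 h, formazan was dissolved in DMSO and absorbance read at 490 nm. Viability was taken as % of untreated cells. IC50 was read graphically from three independent experiments.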

MCF7 = experiment: Antiproliferative activity against human MCF7 cells after 2 days by MTT assay; format: functional, cell-based; conditions: MCF7, 48 h; how it was run: as §1
HeLa = experiment: Antiproliferative activity against human HeLa cells after 2 days by MTT assay; format: functional, cell-based; conditions: 48 h; how it was run: as §1
HEK293 = experiment: Antiproliferative activity against human HEK293 cells after 2 days by MTT assay; format: cell-based; conditions: HEK293, 48 h; how it was run: as §1
HT-29 [2] = experiment: Induction of apoptosis in human HT-29 cells assessed as viable cells at 40 nM after 48 hrs by Annexin V-FITC staining-based flow cytometric analysis (reference value: 82 +/- 1%); format: functional; conditions: HT-29, 48 h, read-out: Activity
HT-29 [3] = experiment: Induction of apoptosis in human HT-29 cells assessed as apoptotic cells at 40 nM after 48 hrs by Annexin V-FITC staining-based flow cytometric analysis (reference value: 13 +/- 3%); format: functional
HT-29 [4] = experiment: Induction of apoptosis in human HT-29 cells assessed as necrotic cells at 40 nM after 48 hrs by Annexin V-FITC staining-based flow cytometric analysis (reference value: 2 +/- 6%); format: functional
HT-29 [5] = experiment: Effect on c-MYC gene expression in human HT-29 cells assessed as c-MYC level at 25 nM after 48 hrs by RT-qPCR analysis; format: functional
How it was run: (§2)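 HT-29 cells at 70–80% confluence were seeded at 1.5×10^5 per well and left 24 h, then treated 48 h, with DMSO as control. Total RNA was extracted and VEGF-A, c-Myc and hTERT were quantified by TaqMan qPCR, normalized to β-actin and to living cell number. Results are % expression versus control, at least three measurements.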

HT-29 [6] = experiment: Effect on hTERT gene expression in human HT-29 cells assessed as hTERT level at 25 nM after 48 hrs by RT-qPCR analysis; format: functional; how it was run: as §2
HT-29 [7] = experiment: Effect on VEGF gene expression in human HT-29 cells assessed as VEGF level at 25 nM after 48 hrs by RT-qPCR analysis; format: functional; how it was run: as §2
HT-29 [8] = experiment: Effect on c-MYC protein expression in human HT-29 cells assessed as c-MYC level at 25 nM after 48 hrs by ELISA; format: functional
How it was run: (§3)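 HT-29 cells (1.5×10^5 per well, 24 h pre-culture) were treated 48 h and washed in PBS. They were lysed in Tris pH 7.4 buffer with detergents, phosphatase inhibitors, PMSF and protease inhibitors. Lysates were adjusted to 200 µg/mL protein (Bradford) and total c-Myc or VEGFR-2 was measured by sandwich ELISA kit. Values are % of DMSO control, ≥3 measurements.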

HT-29 [9] = experiment: Effect on VEGFR2 protein expression in human HT-29 cells assessed as VEGFR2 level at 25 nM after 48 hrs by ELISA; format: functional; how it was run: as §3
HT-29 [10] = experiment: Effect on VEGF protein expression in human HT-29 cells assessed as secreted VEGF level in culture media at 25 nM after 48 hrs by ELISA
HT-29 [11] = experiment: Induction of apoptosis in human HT-29 cells assessed as viable cells at 2000 nM after 48 hrs by Annexin V-FITC staining-based flow cytometric analysis (reference value: 82 +/- 1%); format: functional; conditions: HT-29, 48 h, read-out: Activity
HT-29 [12] = experiment: Induction of apoptosis in human HT-29 cells assessed as apoptotic cells at 2000 nM after 48 hrs by Annexin V-FITC staining-based flow cytometric analysis (reference value: 13 +/- 3%); format: functional
HT-29 [13] = experiment: Induction of apoptosis in human HT-29 cells assessed as necrotic cells at 2000 nM after 48 hrs by Annexin V-FITC staining-based flow cytometric analysis (reference value: 2 +/- 6%); format: functional
HT-29 [14] = experiment: Effect on c-MYC gene expression in human HT-29 cells assessed as c-MYC level at 0.5 nM after 48 hrs by RT-qPCR analysis; format: functional; how it was run: as §2
HT-29 [15] = experiment: Effect on hTERT gene expression in human HT-29 cells assessed as hTERT level at 0.5 nM after 48 hrs by RT-qPCR analysis; format: functional; how it was run: as §2
HT-29 [16] = experiment: Effect on VEGF gene expression in human HT-29 cells assessed as VEGF level at 0.5 nM after 48 hrs by RT-qPCR analysis; format: functional; how it was run: as §2
HT-29 [17] = experiment: Effect on c-MYC protein expression in human HT-29 cells assessed as c-MYC level at 0.5 nM after 48 hrs by ELISA; format: functional; how it was run: as §3
HT-29 [18] = experiment: Effect on VEGFR2 protein expression in human HT-29 cells assessed as VEGFR2 level at 0.5 nM after 48 hrs by ELISA; format: functional; how it was run: as §3
HT-29 [19] = experiment: Effect on VEGF protein expression in human HT-29 cells assessed as secreted VEGF level in culture media at 0.5 nM after 48 hrs by ELISA
HT-29 [20] = experiment: Induction of apoptosis in human HT-29 cells assessed as viable cells at 500 nM after 48 hrs by Annexin V-FITC staining-based flow cytometric analysis (reference value: 82 +/- 1%); format: functional; conditions: HT-29, 48 h, read-out: Activity
HT-29 [21] = experiment: Induction of apoptosis in human HT-29 cells assessed as apoptotic cells at 500 nM after 48 hrs by Annexin V-FITC staining-based flow cytometric analysis (reference value: 13 +/- 3%); format: functional
HT-29 [22] = experiment: Induction of apoptosis in human HT-29 cells assessed as necrotic cells at 500 nM after 48 hrs by Annexin V-FITC staining-based flow cytometric analysis (reference value: 2 +/- 6%); format: functional

SMILES: COc1cc2c(c(OC)c1OC)-c1ccc(OC)c(=O)cc1[C@@H](NC(C)=O)CC2 [COLCHICINE]
IC50 (HT-29 [1]): 0.013 µM | IC50 (MCF7): 0.02 µM | IC50 (HeLa): 0.014 µM | IC50 (HEK293): 0.013 µM | viability at 0.04 µM (HT-29 [2]): 26% | Activity (HT-29 [3]): 73% | Activity (HT-29 [4]): 1% | Activity (HT-29 [5]): 37% | Activity (HT-29 [6]): 87% | Activity (HT-29 [7]): 55% | Activity (HT-29 [8]): 63% | Activity (HT-29 [9]): 94% | Activity (HT-29 [10]): 40%

IC50 (HT-29 [1]): 0.00071 µM | IC50 (MCF7): 0.0009 µM | IC50 (HeLa): 0.003 µM
SMILES: COc1cc2c(c(OC)c1OC)-c1ccc(OC)c(=O)cc1[C@@H](NC(=O)Nc1ccc(C)cc1Cl)CC2
IC50 (HEK293): 0.003 µM | viability at 2 µM (HT-29 [11]): 66% | Activity (HT-29 [12]): 33% | Activity (HT-29 [13]): 1% | Activity (HT-29 [14]): 85% | Activity (HT-29 [15]): 80% | Activity (HT-29 [16]): 70% | Activity (HT-29 [17]): 112% | Activity (HT-29 [18]): 45% | Activity (HT-29 [19]): 75%

IC50 (HT-29 [1]): 0.838 µM | IC50 (MCF7): 0.185 µM | IC50 (HeLa): 0.304 µM
SMILES: CCc1cccc(CC)c1NC(=O)N[C@H]1CCc2cc(OC)c(OC)c(OC)c2-c2ccc(OC)c(=O)cc21
IC50 (HEK293): 0.801 µM | viability at 0.5 µM (HT-29 [20]): 67% | Activity (HT-29 [21]): 32% | Activity (HT-29 [22]): 1%
